Source: PubChem BioAssay (several laboratories)
An excerpt weighted towards active compounds, which were near 5.5% of everything screened.
STAT3 blocker: reduces IL-6 driven STAT3 reporter signal. U3A cells, IL-6 STAT3-luciferase reporter, luminescence; host cell line lacks STAT1. inhibition, % at 5.5 µM. 190,000 tested, 0.89% active. AID 862;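 active means inhibition above the mean inhibition across all screened compounds plus 3 SD, cut at about 44% in these data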
STAT1 activator: STAT1 signaling activation; NIH 3T3 STAT1-luciferase reporter, IFN-gamma, luminescence; 100% = IFN-gamma alone, no compound; activation (% of control), % at 5.5 µM; 200,000 tested, 2.6% active; AID 932;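 active means activation above the screen-wide mean activation plus 3 SD, cut at about 130% in these data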
STAT1 blocker: STAT1 signaling inhibition. inhibition, % at 5.5 µM. AID 920. NIH 3T3 STAT1-luciferase reporter, IFN-gamma, luminescence. 200,000 tested, 0.35% active;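 active means inhibition above a set limit, the mean inhibition across all tested compounds plus 3 SD, cut at about 34% in these data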
Cl transport mod: modulators of human KCC2 chloride dependent transport | Q9H2X9 | KCC2 cells, thallium flux FluoZin-2 fluorescence | B-score of Tl+ flux slope (higher = more flux/activation; lower = inhibition) at 10 µM | AID 1456 | 190,000 tested, 2.2% active;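 active means thallium flux slope and its plate-corrected score both differing from the plate sample mean at a set confidence after two filtering rounds, in either direction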;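 further: slope of fluorescence scaled to starting intensity during 10 to 20 s after thallium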
Target sequence (Q9H2X9 whole entry, looked up): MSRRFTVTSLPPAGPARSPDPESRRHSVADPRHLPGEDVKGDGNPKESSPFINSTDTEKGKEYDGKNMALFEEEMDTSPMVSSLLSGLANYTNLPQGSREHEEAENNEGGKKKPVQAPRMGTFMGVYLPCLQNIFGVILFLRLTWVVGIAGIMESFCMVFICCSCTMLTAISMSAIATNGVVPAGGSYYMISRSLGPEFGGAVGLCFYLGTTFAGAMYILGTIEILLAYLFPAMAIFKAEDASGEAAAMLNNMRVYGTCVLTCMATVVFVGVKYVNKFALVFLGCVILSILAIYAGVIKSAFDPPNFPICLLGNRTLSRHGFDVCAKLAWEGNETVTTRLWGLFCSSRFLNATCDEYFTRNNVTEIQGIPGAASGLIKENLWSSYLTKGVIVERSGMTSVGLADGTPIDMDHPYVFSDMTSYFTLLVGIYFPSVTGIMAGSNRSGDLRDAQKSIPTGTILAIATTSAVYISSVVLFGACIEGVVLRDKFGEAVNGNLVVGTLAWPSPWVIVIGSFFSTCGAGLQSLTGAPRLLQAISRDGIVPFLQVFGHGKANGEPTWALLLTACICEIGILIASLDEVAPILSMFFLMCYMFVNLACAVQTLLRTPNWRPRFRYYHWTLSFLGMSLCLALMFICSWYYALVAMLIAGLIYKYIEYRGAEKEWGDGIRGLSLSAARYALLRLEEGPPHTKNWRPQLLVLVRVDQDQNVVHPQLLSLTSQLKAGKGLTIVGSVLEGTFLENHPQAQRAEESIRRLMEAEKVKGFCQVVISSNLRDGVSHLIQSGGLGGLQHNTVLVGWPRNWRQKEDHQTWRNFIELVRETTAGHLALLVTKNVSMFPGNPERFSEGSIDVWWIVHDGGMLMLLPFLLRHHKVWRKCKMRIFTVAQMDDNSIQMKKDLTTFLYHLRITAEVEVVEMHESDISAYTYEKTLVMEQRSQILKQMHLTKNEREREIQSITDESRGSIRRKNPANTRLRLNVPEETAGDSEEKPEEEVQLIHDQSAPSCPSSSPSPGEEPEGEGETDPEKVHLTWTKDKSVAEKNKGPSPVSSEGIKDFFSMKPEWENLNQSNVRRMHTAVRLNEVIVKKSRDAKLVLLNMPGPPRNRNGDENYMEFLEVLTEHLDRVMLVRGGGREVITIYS
STAT3 act: activators of IL-6 induced STAT3 signaling; AID 871; U3A cells, IL-6 STAT3-luciferase reporter, luminescence; 100% = signal with IL-6 EC80 alone; activation (% of control), % at 5.6 µM; 190,000 tested, 0.91% active;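 active means activation above the screen-wide mean of compound activation plus 3 SD, cut at about 130% in these data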
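Test system: Human STAT1-deficient U3A cells with stable STAT3-luciferase reporter | Also added: Interleukin-6, 33 ng/mL | Timing: Compound pre-incubation 1 h before IL-6, then 6 h stimulation at 37 °C | Technique: Luciferase reporter luminescence | Read-out: Percent of IL-6-only median luminescence | Benchmarks: IL-6-only wells as 100% reference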
HSV augment: HSV replication enhancement | HSV replication augmentation in cells, fold increase | maximum fold increase | 220,000 tested, 0.005% active; in the data active means maximum fold increase above about 1.5; inconclusive means no clear call, values can overlap the other calls; tested in PC3 cells
KCC2 sec1: confirmation of human KCC2 transport modulators. shares compounds with Cl transport mod. HEK293-KCC2, thallium flux, FluoZin2 fluorescence; hits give high values. normalised thallium flux (F/F0 slope) at 10 µM. 3,700 tested, 15% active;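 active means thallium flux slope above the same plate's solvent-only control mean plus 3 SD; inconclusive means the two replicate wells disagree; inactive means no significant difference from solvent-only control wells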
KCC2 bumet counter: thallium flux persisting under bumetanide in KCC2 cells, counter-screen secondary assay. shares compounds with Cl transport mod. HEK293-KCC2 + bumetanide/ouabain, thallium flux FluoZin2; hits give high values. normalized thallium flux at 10 µM. 3,700 tested, 49% active. AID 1714;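 active means thallium entry rate above the same plate's blocked-transporter control wells by more than 3 SD; inconclusive means the two repeat wells disagree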;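 further: raw slope of fluorescence over initial fluorescence between 10 and 20 s after thallium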
KCC2 secondary2: confirmation of human KCC2 transport modulators; shares compounds with Cl transport mod; HEK293-KCC2, thallium flux FluoZin2 fluorescence; actives lie on both sides; F/F0 rise rate, 10–20 s post-thallium; normalized thallium flux at 10 µM; 3,700 tested, 23% active;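 active means thallium flux slope more than 3 SD above or below the plate's solvent-only control mean, mostly below; inconclusive means the two repeat wells disagreed; inactive means no significant shift from solvent-only controls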
HEK293 Tl flux: acts in parental HEK cells, KCC2 counter-screen; shares compounds with Cl transport mod; HEK293 parental cells, thallium flux FluoZin2, ouabain; baseline-ratio fluorescence slope, 10–20 s after thallium; thallium flux rate (normalised fluorescence) at 10 µM; 3,700 tested, 46% active;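 active means thallium flux rate significantly above the same plate's solvent-only control wells, beyond their mean plus 3 SD; inconclusive means the two replicate wells gave conflicting results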
KCC2 retest ouab: KCC2 (human) modulation, ouabain retest. shares compounds with Cl transport mod. HEK293-KCC2, thallium flux FluoZin2 fluorescence; bidirectional: low = inhibitor, high = activator. raw Tl+ flux slope (below DMSO = inhibition, above = activation) at 10 µM. 3,700 tested, 48% active. AID 1717;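 active means thallium flux slope beyond 3 SD from same-plate DMSO control mean in most replicates, usually higher, sometimes lower; inconclusive means repeat tests gave conflicting results; inactive means no significant difference from controls in most replicates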;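 further: slope of initial-normalized fluorescence between seconds 10 and 20 after thallium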
HEK293 Tl flux2: acts in parental HEK cells, second KCC2 counter-screen. shares compounds with Cl transport mod. HEK293 parental, thallium flux FluoZin-2 fluorescence slope. thallium flux slope at 10 µM. 3,700 tested, 33% active;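 active means thallium flux slope above the same plate's solvent-control mean plus 3 SD in both duplicate wells; inconclusive means duplicate wells that disagreed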;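 further: run without ouabain in cells lacking the KCC2 cotransporter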
Each line names hits and unclear results; the compound was inactive in the other large screens (follow-up assays come after a bar, where shown).

Cc1cc(NC(=O)CS(=O)(=O)c2cn(Cc3ccccc3Cl)c3ccccc23)no1	Cl transport mod -2.9 | KCC2 sec1 inactive | KCC2 bumet counter inactive | KCC2 secondary2 inconclusive | HEK293 Tl flux 0.006 | KCC2 retest ouab 0.015 | HEK293 Tl flux2 inconclusive
O=C(Nc1nnc(-c2ccncc2)o1)c1cccc(N2C(=O)CCC2=O)c1	none
Cc1ccc(C)c(NC(=O)CSc2nnc([C@@H](N)Cc3ccccc3)o2)c1	Cl transport mod -4.3 | KCC2 sec1 inactive | KCC2 bumet counter inactive | KCC2 secondary2 inconclusive | HEK293 Tl flux inactive | KCC2 retest ouab 0.0141 | HEK293 Tl flux2 inconclusive
Cc1ccc(C(=O)CSc2nnc(-c3ccco3)n2Cc2ccccc2)cc1	Cl transport mod -3.2 | KCC2 sec1 inactive | KCC2 bumet counter inactive | KCC2 secondary2 inactive | HEK293 Tl flux inconclusive | KCC2 retest ouab 0.0134 | HEK293 Tl flux2 inactive
Cc1ccc2oc(-c3cc(NC(=O)c4ncn[nH]4)ccc3O)nc2c1	none
CCOC(=O)c1c(C)n(CC(O)CN(C)C)c2cc(Br)c(OC)cc12 (centres undefined)	none
O=C(C1CC1)N1CCc2cc(S(=O)(=O)NC3CCN(Cc4ccccc4)CC3)ccc21	none (no result: Cl transport mod, HSV augment) | KCC2 sec1 inactive | KCC2 bumet counter inconclusive | KCC2 secondary2 inconclusive | HEK293 Tl flux inactive | KCC2 retest ouab 0.016 | HEK293 Tl flux2 inactive
CC1=NN(C(N)=S)C(=O)C1N=Nc1ccccc1 (centres undefined)	STAT1 activator 129.5, Cl transport mod 5.22 | KCC2 sec1 inactive | KCC2 bumet counter 0.0244 | KCC2 secondary2 inactive | HEK293 Tl flux inconclusive | KCC2 retest ouab inconclusive | HEK293 Tl flux2 inactive
CC(=O)C(Sc1ncnc2sc3c(c12)CCCC3)C(C)=O	Cl transport mod 6.4 | KCC2 sec1 0.015 | KCC2 bumet counter 0.1 | KCC2 secondary2 inactive | HEK293 Tl flux 0.018 | KCC2 retest ouab inconclusive | HEK293 Tl flux2 0.013
COc1ccc(-c2nc3c4ccccc4ccn3c2C=O)cc1	none (no result: Cl transport mod)
Cc1cccc(Cn2c(O)c(N=NC(=S)Nc3ccccc3F)c3ccccc32)c1	Cl transport mod 6.8 | KCC2 sec1 inactive | KCC2 bumet counter 0.031 | KCC2 secondary2 inactive | HEK293 Tl flux inconclusive | KCC2 retest ouab inconclusive | HEK293 Tl flux2 inactive
CN(C)CCC(=O)c1cccc(Br)c1	none
C=CCOC(=O)Nc1snnc1C	none
O=[N+]([O-])c1cc(/C=N/NC(=S)Nc2ccccc2Cl)ccc1Cl	Cl transport mod 7.76 | KCC2 sec1 inactive | KCC2 bumet counter 0.0149 | KCC2 secondary2 inactive | HEK293 Tl flux 0.0212 | KCC2 retest ouab 0.0289 | HEK293 Tl flux2 0.0166
O=C(Oc1c(-c2ccccc2)c(=O)n2c3c(cccc13)CC2)c1ccccc1	Cl transport mod -4.4 (no result: STAT3 blocker, STAT1 activator, STAT1 blocker, STAT3 act) | KCC2 sec1 inactive | KCC2 bumet counter inactive | KCC2 secondary2 inactive | HEK293 Tl flux 0.0054 | KCC2 retest ouab 0.013 | HEK293 Tl flux2 0.0072
COc1ccccc1N1C(=S)N=C(Nc2c(C)cccc2C)C12CCCC2	Cl transport mod 6.18 (no result: STAT3 blocker, STAT1 activator, STAT1 blocker, STAT3 act) | KCC2 sec1 inactive | KCC2 bumet counter 0.0485 | KCC2 secondary2 inactive | HEK293 Tl flux 0.0152 | KCC2 retest ouab inactive | HEK293 Tl flux2 0.0123
CCN(CC)CCCN(C(=O)c1cccs1)c1nc(-c2ccc(OC)cc2)cs1	none
O=C(NC1CCCC1)c1ccccc1OCc1ccccc1	Cl transport mod -3.6 | KCC2 sec1 inactive | KCC2 bumet counter inconclusive | KCC2 secondary2 inactive | HEK293 Tl flux 0.0047 | KCC2 retest ouab 0.015 | HEK293 Tl flux2 inactive
N#C/C(=C(/O)CN1CCCC1)c1nc(-c2ccccc2)cs1	none (no result: STAT3 blocker, STAT1 activator, STAT1 blocker, STAT3 act)
Cc1ccc(NC(=S)N=Nc2c(O)n(C)c3ccc(S(=O)(=O)N4CCOCC4)cc23)cc1C	Cl transport mod 7.43 | KCC2 sec1 inactive | KCC2 bumet counter 0.0128 | KCC2 secondary2 inactive | HEK293 Tl flux 0.0323 | KCC2 retest ouab inconclusive | HEK293 Tl flux2 0.0178
CCn1cc(CNC(=O)c2cc(COc3ccc(F)cc3F)on2)cn1	none (no result: Cl transport mod)
CCC(C)(C)n1nnnc1C(c1cc2cccc(C)c2[nH]c1=O)N1CCCC1 (centres undefined)	none
O=C(Nc1ccccc1C(=O)N1CCCCCC1)c1ccc(Cl)cc1	none
CCCCNC(=O)COC(=O)c1ccc(NS(=O)(=O)c2ccc3c(c2)OCCO3)cc1	none
Cc1cccc(OCCC(=O)Nc2ccc(C)c(S(=O)(=O)N3CCCCC3)c2)c1	none
O=C(Nc1nc2ccc(S(=O)(=O)N3CCCC3)cc2s1)c1ccccn1	none
CCc1ccc(OCc2nnc(SCC(=O)Nc3cccc(C(=O)N4CCOCC4)c3)o2)cc1	Cl transport mod -3.4 | KCC2 sec1 inactive | KCC2 bumet counter inactive | KCC2 secondary2 inactive | HEK293 Tl flux inactive | KCC2 retest ouab inactive | HEK293 Tl flux2 inactive
COc1ccc2nc(NC(=O)CN(C)S(=O)(=O)c3cccs3)sc2c1	none
COc1ccc(NCc2nc3ccccc3n2CCOc2ccc(C)cc2)cc1	none
CCCc1nnc(NC(=O)CCC(=O)N2CCN(CCn3c(C)ccc3C)CC2)s1	none (no result: Cl transport mod)
O=C(CSc1ncnc2sc3c(c12)CCCC3)c1ccco1	Cl transport mod 19 | KCC2 sec1 inconclusive | KCC2 bumet counter 0.095 | KCC2 secondary2 inactive | HEK293 Tl flux inconclusive | KCC2 retest ouab 0.055 | HEK293 Tl flux2 inconclusive
Cc1nc2c(Br)c3nc(C(F)(F)F)[nH]c3c(Br)c2[nH]1	Cl transport mod -7.61 | KCC2 sec1 inactive | KCC2 bumet counter inactive | KCC2 secondary2 inactive | HEK293 Tl flux inactive | KCC2 retest ouab inactive | HEK293 Tl flux2 inactive
